We go through 25 molecules from ChEMBL document CHEMBL1153112, “Identification of a series of substituted 2-piperazinyl-5-pyrimidylhydroxamic acids as potent histone deacetylase inhibitors” (Bioorg Med Chem Lett, 2010).

One data set has as its target Histone deacetylase. As to the kind of experiment: Inhibition of HDAC in human HeLa cells extractt. Type of data set: cell-free.
The subject of data set [1] is A2780. As to the kind of experiment: Antiproliferative activity against human A2780 cells. Format: functional, cell-based. Summed up: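 A2780 ovarian carcinoma proliferation assay in 384-well format, modified from the patent protocol. IC50 given as the mean of triplicate experiments ± SD; some values come from a single experiment.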
Data set [2] relates to A2780. As to the kind of experiment: Anticancer activity against human A2780 cells expressing p21 waf1,cip1 xenografted in athymic nude mouse assessed as fold increase in fluorescence at 40 mg/kg, po administered once for 3 days relative to R306465. Type of data set: functional. Summed up:
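A2780 ovarian carcinoma cells engineered to express ZsGreen under the p21waf1,cip1 promoter were grafted subcutaneously into athymic nude mice. Animals were dosed orally at 40 mg/kg for 3 days. In vivo fluorescence induction was then read by noninvasive whole-body imaging and expressed as fold increase versus reference R306465 set at 1.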
(In general: A xenograft is tissue or cells of one species grown in another, often human tumour cells in immunodeficient mice.)

The nature of data set [3]: AUC (0 to infinity) in Sprague-Dawley rat at 10 mg/kg, po administered in water at pH 4.5. Format: ADME, organism-based. Further details: time infinity, dose 10 mg/kg, route oral. Particulars: plasma. Summed up:
(§1)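 Male Sprague-Dawley rats. IV arm dosed at 2.5 mg/kg in water at pH 4.4; oral arm dosed at 10 mg/kg in water at pH 4.5. AUC0-inf taken for each route. Clearance and Vdss come from the IV arm. F (%) comes from the oral versus IV exposure.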

Data set [4] in a line: Half life in Sprague-Dawley rat at 2.5 mg/kg, iv administered in water at pH 4.4 measured 1 to 4 hrs post dose. Type of data set: ADME, organism-based. Particulars: in vivo. The arrangement: dose 2.5 mg/kg, route intravenous. Summed up:
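Male Sprague-Dawley rats given 2.5 mg/kg IV in water at pH 4.4. Terminal half-life fitted over the 1 h to 4 h post-dose window.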

Data set [5] is described as follows: Volume of distribution at steady state in Sprague-Dawley rat at 2.5 mg/kg, iv administered in water at pH 4.4. Type of data set: ADME, organism-based. The arrangement: dose 2.5 mg/kg, route intravenous. Conditions: in vivo, read-out: Vdss. Summed up:
as §1

Data set [6] can be described thus: AUC (0 to infinity) in Sprague-Dawley rat at 2.5 mg/kg, iv administered in water at pH 4.4. Particulars: plasma. Further details: time infinity, dose 2.5 mg/kg, route intravenous. Type of data set: ADME, organism-based. Summed up:
as §1

Data set [7] can be described thus: Oral bioavailability in Sprague-Dawley rat at 10 mg/kg administered in water at pH 4.5. Type of data set: ADME, organism-based. Particulars: in vivo. Summed up: as §1
Data set [8] in a line: Clearance in Sprague-Dawley rat at 2.5 mg/kg, iv administered in water at pH 4.4. Format: ADME, organism-based. Further details: dose 2.5 mg/kg, route intravenous. Conditions: in vivo. Summed up: as §1
The nature of data set [9]: Thermodynamic solubility in phosphate-citrate buffer at pH 7.4. Format: physicochemical. Summed up:
(§2)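 Thermodynamic solubility. About 2.5 mg of solid was weighed and equilibrated in phosphate-citrate buffer at the stated pH, then filtered where needed. The filtrate was diluted in 0.1 N HCl/acetonitrile (1/1) and the concentration measured by UPLC.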

The nature of data set [10]: Half life in Sprague-Dawley rat at 2.5 mg/kg, iv administered in water at pH 4.4 measured 2 to 8 hrs post dose. Type of data set: ADME, organism-based. The arrangement: dose 2.5 mg/kg, route intravenous. Conditions: in vivo. Summed up:
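Male Sprague-Dawley rats given 2.5 mg/kg IV in water at pH 4.4. Half-life estimated from the 2 h to 8 h post-dose interval.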

The nature of data set [11]: Thermodynamic solubility in phosphate-citrate buffer at pH 4.6. Format: physicochemical. Summed up: as §2
Data set [12] can be described thus: Thermodynamic solubility in phosphate-citrate buffer at pH 7.7. Format: physicochemical. Summed up: as §2

pIC50: −log10 of the molar value. Converted amounts (≈) assume the structure as drawn.

At Histone deacetylase, `O=C(NO)c1cnc(N2CCC(NC(/C=C/c3ccccc3)CO)CC2)nc1` (centres undefined) showed an IC50 of 7 nM. In addition, in the data set on A2780 [1] (Homo sapiens, A2780), the pIC50 was 6.66.
For `COCC(/C=C/c1ccccc1)N1CCN(c2ncc(C(=O)NO)cn2)CC1` (centres undefined), at Histone deacetylase, the IC50 came to 1.5 nM. The same molecule had a negative-log IC50 (pIC50) in the data set on A2780 [1] (Homo sapiens, A2780) of 7.35.
For `CN1CCN(CC(/C=C/c2ccccc2)N2CCN(c3ncc(C(=O)NO)cn3)CC2)CC1` (centres undefined) the same measures were 6.9 nM and 6.41.
The corresponding values for `O=C(NO)c1cnc(N2CCN(C(/C=C/c3ccccc3)C(=O)N3CCOCC3)CC2)nc1` (centres undefined) are 7 nM and 6.91.
For `O=C(NO)c1cnc(N2CCN(C(/C=C/c3ccc(C(F)(F)F)cc3)CO)CC2)nc1` (centres undefined) the same measures were 2.1 nM and 7.19.
On to `O=C(NO)c1cnc(N2CCC(CNC(/C=C/c3ccccc3)CO)CC2)nc1` (centres undefined), for which the IC50 on Histone deacetylase is given as 1.5 nM. Besides, the negative-log IC50 (pIC50) with A2780 [1] (Homo sapiens, A2780) is 7.33.
On Histone deacetylase, `O=C(NO)c1cnc(N2CCN(C(/C=C/c3ccccc3F)CO)CC2)nc1` (centres undefined) came in with an IC50 of 2 nM. In the data set on A2780 [1] (Homo sapiens, A2780), this molecule showed a negative-log IC50 (pIC50) of more than 7.52.
On to `O=C(NO)c1cnc(N2CCN(Cc3ccc4ccccc4c3)CC2)nc1`, for which the IC50 against Histone deacetylase turned out to be 1.5 nM. The molecule further showed a pIC50 with A2780 [1] (Homo sapiens, A2780) of 7.18.
For `COc1ccc(/C=C/C(CO)N2CCN(c3ncc(C(=O)NO)cn3)CC2)cc1` (centres undefined) the same measures were 0.95 nM and 7.74.
For the molecule `O=C(NO)c1cnc(N2CCN(C(/C=C/c3ccccc3)CN3CCOCC3)CC2)nc1` (centres undefined), the half-maximal inhibitory concentration (IC50) against Histone deacetylase is given as 11 nM. The molecule further had a pIC50 in the data set with A2780 [1] (Homo sapiens, A2780) of 6.50.
As for `Cc1ccc(/C=C/C(CO)N2CCN(c3ncc(C(=O)NO)cn3)CC2)cc1` (centres undefined), the IC50 against Histone deacetylase is given as 1 nM. The molecule further gave a pIC50 in the data set on A2780 [1] (Homo sapiens, A2780) of 7.74.
For `CC(/C=C/c1ccccc1)N1CCN(c2ncc(C(=O)NO)cn2)CC1` (centres undefined) the same measures were 1.7 nM and 7.70.
The corresponding values for `CNC(=O)C(/C=C/c1ccccc1)N1CCN(c2ncc(C(=O)NO)cn2)CC1` (centres undefined) are 3.3 nM and 6.80.
Regarding `NC(/C=C/c1ccccc1)CN1CCN(c2ncc(C(=O)NO)cn2)CC1` (centres undefined), the “fold change (FC)” value in the data set on A2780 [2] came out at 0.5. The molecule also gave an IC50 on Histone deacetylase of 3.8 nM. In the data set on A2780 [1] (Homo sapiens, A2780), this molecule showed a pIC50 of 6.55.
As to `O=C(NO)c1cnc(N2CCOC(CNC(/C=C/c3ccccc3)CO)C2)nc1` (centres undefined), the IC50 at Histone deacetylase is 8 nM. In the data set with A2780 [1] (Homo sapiens, A2780), this molecule had a negative-log IC50 (pIC50) of 6.53.
The corresponding values for `O=C(NO)c1cnc(N2CCN(C(/C=C/c3ccc(Cl)cc3)CO)CC2)nc1` (centres undefined) are 1.2 nM and 7.77.
For `O=C(NO)c1cnc(N2CCN(C(/C=C/c3ccc(-c4ccccc4)cc3)CO)CC2)nc1` (centres undefined) the same measures were 0.9 nM and 7.54.
For `O=C(NO)c1cnc(N2CCN(C(/C=C/c3cccc(F)c3)CO)CC2)nc1` (centres undefined) the same measures were 1.2 nM and 7.44.
Consider `O=C(NO)c1cnc(N2CCN(C(/C=C/c3ccc(F)cc3)CO)CC2)nc1` (single isomer, unassigned; (+)), for which the pIC50 in the data set with A2780 [1] (a2780) was 7.57.
Turning to `O=C(NO)c1cnc(N2CCN(C(/C=C/c3ccc(F)cc3)CO)CC2)nc1` (single isomer, unassigned; (-)), the area under the curve AUC(0-inf) stood at 466 ng·h/mL in data set [3] and 521 ng·h/mL in data set [6]. In data set [4], this molecule showed a half-life of 0.8 h. Also, the Vd in [5] stood at 1.6 L/kg. Also, in the data set with A2780 [1] (a2780), the pIC50 is 7.51. The same molecule yielded a bioavailability in [7] of 22%. In data set [8], the clearance was 76.7 mL/min/kg.
For `O=C(NO)c1cnc(N2CCN(C(/C=C/c3ccccc3)CO)CC2)nc1` (single isomer, unassigned; (-)), the IC50 at Histone deacetylase came to 1.8 nM. The pIC50 with A2780 [1] (a2780) is 7.52.
On Histone deacetylase, `O=C(NO)c1cnc(N2CCN(C(/C=C/c3ccccc3)CO)CC2)nc1` (stereo in doubt; 3a1) had an IC50 of 1 nM. The molecule also gave a pIC50 in the data set with A2780 [1] (a2780) of 7.40.
With `O=C(NO)c1cnc(N2CCN(C(/C=C/c3ccccc3)CO)CC2)nc1` (stereo in doubt; 3a), in the data set with A2780 [2], the “fold change (FC)” value was 5. The AUC(0-inf) in data set [3] stood at 316 ng·h/mL; in data set [6] it was 413 ng·h/mL. The molecule further came in with an IC50 against Histone deacetylase of 2 nM. For the same molecule, the solubility (thermodynamic) was 1100 µg/mL (≈ 2980 µM) in [9] and more than 10000 µg/mL in data set [11]. In addition, the Vd in data set [5] worked out at 5.8 L/kg. In the data set with A2780 [1] (Homo sapiens, A2780), the pIC50 is 7.60. This molecule also had a bioavailability in [7] of 19%. The half-life in [10] was 2.6 h. This molecule also showed a clearance in data set [8] of 98.3 mL/min/kg.
In the data set with A2780 [1] (Homo sapiens, A2780), `O=C(NO)c1cnc(N2CCN(C(/C=C/c3ccc(F)cc3)CO)CC2)nc1` (stereo in doubt; 3i) had a negative-log IC50 (pIC50) of 7.49.
On to `O=C(NO)c1cnc(N2CCN(S(=O)(=O)c3ccc4ccccc4c3)CC2)nc1` [R-306465], for which the AUC(0-inf) in [3] stood at 3380 ng·h/mL; in [6] it was 2650 ng·h/mL. In data set [12], the solubility (thermodynamic) was less than 100 µg/mL. Moreover, in [5], the Vd was determined as 0.6 L/kg. The pIC50 in the data set with A2780 [1] (Homo sapiens, A2780) is 7.41. The same molecule gave a bioavailability in data set [7] of 20%. Moreover, in [10], the half-life was 1.5 h. For the same molecule, in data set [8], the clearance is 13.3 mL/min/kg.

By IC50 is commonly meant the concentration at which inhibition is half-maximal. The pIC50 is −log10 of the IC50, conventionally taken in molar units. Low readings indicate a large IC50, high ones a small IC50. In general, AUC(0-inf) refers to total exposure, with the tail of the curve extrapolated. Broadly, the half-life is the time in which the quantity being followed falls by half. Read a low half-life as fast loss. One may read the bioavailability as the share of a dose that reaches the circulation, judged against a reference dose that is usually intravenous. A low value points to little systemic uptake. By clearance is commonly meant a measure of how efficiently the substance is removed, as volume per time. For orientation: solubility (thermodynamic) means solubility found after equilibrating the solid with the medium.
